Values joined by “and” are separate entries in the source; they are usually repeats but may differ in a detail not shown here. Identical values can stand only once. Like-named read-outs stand apart in the source and are kept apart here.
Columns and labels:
HCT 116/δOR cells = type: cell-based, human
Procedure, shortened: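 HCT 116/δOR cells (DMEM/F12, 10% calf serum, 1% pen/strep) on glass-bottom dishes, PBS-rinsed, exposed to 2.5 nM agent in Fluorobrite DMEM at 37°C, 5% CO2. Imaged every 30 s for 15 min; then rinsed and imaged in fresh medium, 4 fields every 10 min to 24 h (40× oil, Cy5, 1.5 s). Per-cell ROI intensity×area gave cytoplasm and membrane (total minus cytoplasm) fluorescence; 11–25 cells/day, three days.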

[1] = test system: δOR+ (HCT 116/δOR) and δOR− (HCT 116) tumor xenografts; assay: Dose determination by in vivo fluorescence imaging of bilateral tumor xenografts; parameters: species or system nu/nu mice; conditions: 50 nmol/kg i.v., 24 h post-administration
Procedure, shortened: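 Female nu/nu mice received 8×10^6 cells, HCT 116 in the left flank and HCT 116/δOR in the right, and were imaged after 1 week. Dose given by tail-vein i.v. injection. Animals imaged immediately to confirm injection, then at 24 h, on an IVIS 200. Agent stored in dark aliquots at −80°C; animals kept in a dark chamber. Autofluorescence ratio taken from radiance in identical ROIs on background-subtracted Cy5 and autofluorescence images.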

[2] = test system: δOR+ (HCT 116/δOR) and δOR− (HCT 116) tumor xenografts; type: in vivo, athymic nude female mice; conditions: for Rate of uptake, Slope × 10^7 / Rate of clearance, Slope × 10^7: linear regression, n=5
Procedure, shortened: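 Athymic nude female mice carried bilateral xenografts of 8×10^6 HCT 116 (left) and HCT 116/δOR (right) cells, grown to mean 500 mm3 by caliper (length×width²/2). Single i.v. dose of 4.5 nmol/kg. IVIS 200 Cy5 imaging at 3, 9, 15, 30, 45 min and 1.5, 3, 6, 12, 18, 24, 48, 72, 96, 168 h. Readout after background subtraction and pre-injection autofluorescence correction: ROI mean surface radiance in efficiency units.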

[3] = test system: tumors and organs (spleen, pancreas, liver, kidneys, GI tract, heart, lungs); assay: Ex vivo biodistribution by fluorescence imaging of excised tumors and organs; type: in vivo, mice; conditions: 4.5 nmol/kg
Procedure, shortened: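 Separate group of bilateral HCT 116 / HCT 116/δOR xenograft mice given 4.5 nmol/kg. At 0, 7.5 min, 15 min, 45 min, 3 h, 6 h, 24 h and 48 h: imaged in vivo, then euthanized. Tumors, spleen, pancreas, liver, kidneys, GI tract, heart and lungs excised and fluorescence-imaged ex vivo. Animals kept in low light after dosing.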

[4] = test system: HCT 116/δOR (positive) and HCT 116/RFP (negative) DWC tumors; assay: Intravital confocal microscopy in dorsal skinfold window chamber; type: in vivo, mouse
Procedure, shortened: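 Dorsal skinfold window chamber mice carrying HCT 116/δOR or HCT 116/RFP tumors received 45 nmol/kg via tail vein. Confocal imaging with 25× lens, 3570 pixels/min: continuous for 30 min, including 1, 1.5, 2 and 5 min frames, then further time points up to 24 h. Mean intensity ROIs placed in the vessel interior, in adjacent tumor tissue, and over tumor across time.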

δ-opioid receptor = conditions: read-out: Ki (binding affinity); δ-opioid receptor antagonist; cited from earlier work
[5] = 45 nmol/kg via tail vein, δOR negative tumor vessel

Dmt-Tic-Lys(Cy5)-OH [Dmt-Tic-Cy5]
maximum ratio of fluorescence inside (cytoplasm)/outside (cell membrane) (HCT 116/δOR cells; 2.5 nM): 1.69
time to observed cell-surface labeling after addition of ligand (HCT 116/δOR cells; 2.5 nM): ~ 2 min and 2 min
period of gradual tumor cell internalization (HCT 116/δOR cells; after addition of agent): 6 h and ~ 7 h and 7 h
fold of enhancement (FOE) δOR+ tumor relative to δOR− tumor [1]: 5 fold
time of clearance from δOR− tumor (nearly pre-injection levels) ([2]; 4.5 nmol/kg i.v.): ≤ 6 h
time of maximum fluorescence in δOR− tumor ([2]; 4.5 nmol/kg i.v.): 15 min
time of maximum fluorescence signal in δOR+ tumor ([2]; 4.5 nmol/kg i.v.): 3 h
time of systemic clearance ([2]; 4.5 nmol/kg i.v., based on clearance from negative tumor): ≤ 6 h
enhancement in positive tumor relative to negative tumor ([2]; 4.5 nmol/kg, from 30 min to 96 h post-administration): > 3 fold
Mean FOE (+ tumor/− tumor) ([2]; 4.5 nmol/kg, time 0.15 h): 2.7
Mean FOE (+ tumor/− tumor) ([2]; 4.5 nmol/kg, time 0.25 h): 2.7
Mean FOE (+ tumor/− tumor) ([2]; 4.5 nmol/kg, time 0.50 h): 3.2
Mean FOE (+ tumor/− tumor) ([2]; 4.5 nmol/kg, time 0.75 h): 4.5
Mean FOE (+ tumor/− tumor) ([2]; 4.5 nmol/kg, time 1 h): 6.5
Mean FOE (+ tumor/− tumor) ([2]; 4.5 nmol/kg, time 3 h): 9.7
Mean FOE (+ tumor/− tumor) ([2]; 4.5 nmol/kg, time 6 h): 17.5
Mean FOE (+ tumor/− tumor) ([2]; 4.5 nmol/kg, time 12 h): 13.5
Mean FOE (+ tumor/− tumor) ([2]; 4.5 nmol/kg, time 18 h): 26.7
Mean FOE (+ tumor/− tumor) ([2]; 4.5 nmol/kg, time 24 h): 20.6
Mean FOE (+ tumor/− tumor) ([2]; 4.5 nmol/kg, time 48 h): 8.9
Mean FOE (+ tumor/− tumor) ([2]; 4.5 nmol/kg, time 72 h): 10.8
Mean FOE (+ tumor/− tumor) ([2]; 4.5 nmol/kg, time 96 h): 5.6
Mean FOE (+ tumor/− tumor) ([2]; 4.5 nmol/kg, time 168 h): 1.8
ratio of enhancement in target positive tumors ([2]; maintained from 6 h to 24 h post-administration): approximately 20 fold
Rate of uptake, Slope × 10^7 ([2]; δOR+ tumor, 0 to 0.75 h): 264 Efficiency/h
Rate of clearance, Slope × 10^7 ([2]; δOR+ tumor, 3 to 96 h): −1.45 Efficiency/h
Rate of uptake, Slope × 10^7 ([2]; δOR− tumor, 0 to 0.25 h): 211 Efficiency/h
Rate of clearance, Slope × 10^7 ([2]; δOR− tumor, 0.25 to 24 h): −14.6 Efficiency/h
fluorescence signal in heart, lungs, GI tract, spleen and pancreas (ex vivo) [3]: minimal to no fluorescence signal
time of decrease to pre-injection levels in kidney and liver (ex vivo) ([3]; n=5): ≤ 24 h
time of highest fluorescence signal in kidney and liver (ex vivo) ([3]; n=5): 15 min
time of clearance from tumor vasculature [4, 5]: ≤ 2 min
time to peak intensity in tumor vasculature [4, 5]: ≤ 1 min
time of highest fluorescence intensity in negative tumor (intravital) ([4]; 45 nmol/kg, HCT 116/RFP DWC tumor): 10 min
time of highest fluorescence intensity in positive tumor (intravital) ([4]; 45 nmol/kg, HCT 116/δOR DWC tumor): 30 min
time of clearance of fluorescence from negative tumor (intravital) ([4]; 45 nmol/kg, positive tumor still strong signal): ≤ 24 h
Ki (δ-opioid receptor): 3 nM

From paper PMC4936951 (Molecular pharmaceutics, 2016)
